Data from ChEMBL document CHEMBL4261600 (Eur J Med Chem, 2018).
Calls of active or inactive are those of the source.

Key:
[1] = biological target: Cyclin-dependent kinase 9 (Homo sapiens, UniProt P50750); assay: Inhibition of CDK9 in human MV4-11 cells assessed as decrease in phosphorylation at Thr 186 residues up to 3 uM after 2 hrs by immunoblotting analysis; format: cell-based
[2] = biological target: Cyclin-dependent kinase 7 (Homo sapiens) (UniProt P50613); assay: Inhibition of CDK7 in human MEC1 cells assessed as decrease in RNA polymerase 2 phosphorylation at Ser 5 residues up to 3 uM after 2 hrs by immunoblotting analysis; format: cell-based
[3] = Half life in mouse at 3 mg/kg, iv by LC-MS/MS analysis; format: ADME, organism-based; conditions: in vivo
MV4-11 = assay: Antitumor activity against human MV4-11 cells xenografted in nu/nu mouse assessed as tumor growth inhibition at 20 to 30 mg/kg, po administered via gavage for 21 days measured on day 21 post last dose; format: functional, organism-based
Summary of the method: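 Female nu/nu mice, five weeks old, implanted subcutaneously in the right flank with 5 million MV4-11 cells in PBS/Matrigel 1:1. Daily oral gavage in 0.5% methylcellulose/0.4% Tween80 started at tumor volume 200–400 mm³, 10, 20 or 30 mg/kg/day or vehicle, 5 mice per group. Tumor volume (W²×L)/2 and body weight measured daily; mean ± SEM.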

[4] = biological target: Activin receptor type-1 (Homo sapiens) (UniProt Q04771); assay: Binding affinity to wild-type human ACVR1 (C188 to C509 residues) expressed in bacterial expression system assessed as remaining unbound target protein level at 1000 nM by Kinomescan method relative to control
Summary of the method: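 KINOMEscan competitive binding profile at 1 μM inhibitor. Remaining target binding reported as percent of DMSO control.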

[5] = biological target: Activin receptor type-2B (Homo sapiens) (UniProt Q13705); assay: Binding affinity to wild-type human ACVR2B (H169 to D504 residues) expressed in bacterial expression system assessed as remaining unbound target protein level at 1000 nM by Kinomescan method relative to control
Summary of the method: (§1)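 Single-point competition binding screen across a panel of 468 kinases and mutants, with the inhibitor at 1 μM. Binding is read out as percent of a DMSO control, and targets below 1 percent control were classed as strong binders.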

[6] = biological target: RAC-beta serine/threonine-protein kinase (Homo sapiens) (UniProt P31751); assay: Binding affinity to wild-type human partial length AKT2 expressed in bacterial expression system assessed as remaining unbound target protein level at 1000 nM by Kinomescan method relative to control
Summary of the method: (§2)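 Profiled in a KINOMEscan binding panel with the inhibitor at a single concentration of 1 μM. Binding to each kinase was read out as percent of control, relative to a DMSO control. Strong binders were defined as those with a percent control value below 1.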

[7] = biological target: Calcium/calmodulin-dependent protein kinase type II subunit beta (Homo sapiens) (UniProt Q13554); assay: Binding affinity to wild-type human partial length CAMK2B (M1 to Q380 residues) expressed in bacterial expression system assessed as remaining unbound target protein level at 1000 nM by Kinomescan method relative to control; summary of the method: as §2
[8] = biological target: Macrophage colony-stimulating factor 1 receptor (Homo sapiens) (UniProt P07333); assay: Binding affinity to wild-type human partial length autoinhibited CSF1R (Y538 to S939 residues) expressed in mammalian expression system assessed as remaining unbound target protein level at 1000 nM by Kinomescan method relative to control
[9] = biological target: Mitogen-activated protein kinase 3 (Homo sapiens) (UniProt P27361); assay: Binding affinity to wild-type human full length ERK1 (M1 to P379 residues) expressed in bacterial expression system assessed as remaining unbound target protein level at 1000 nM by Kinomescan method relative to control; summary of the method: as §1
[10] = biological target: Vascular endothelial growth factor receptor 1 (Homo sapiens) (UniProt P17948); assay: Binding affinity to wild-type human partial length FLT1 (R781 to F1239 residues) expressed in bacterial expression system assessed as remaining unbound target protein level at 1000 nM by Kinomescan method relative to control
[11] = biological target: Mitogen-activated protein kinase 9 (Homo sapiens) (UniProt P45984); assay: Binding affinity to wild-type human full length JNK2 (M1 to Q382 residues) expressed in mammalian expression system assessed as remaining unbound target protein level at 1000 nM by Kinomescan method relative to control
Summary of the method: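 KINOMEscan competition binding profile across a panel of 468 kinases and mutants, with the inhibitor tested at a single concentration of 1 μM. Binding is reported as percent of control, meaning signal relative to a DMSO control.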

[12] = biological target: Mitogen-activated protein kinase kinase kinase 3 (Homo sapiens) (UniProt Q99759); assay: Binding affinity to wild-type human partial length MAP3K3 (E320 to Y626 residues) expressed in mammalian expression system assessed as remaining unbound target protein level at 1000 nM by Kinomescan method relative to control
[13] = biological target: Dual specificity mitogen-activated protein kinase kinase 6 (Homo sapiens) (UniProt P52564); assay: Binding affinity to wild-type human partial length MEK6 (K36 to D334 residues) expressed in bacterial expression system assessed as remaining unbound target protein level at 1000 nM by Kinomescan method relative to control
Summary of the method: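 KINOMEscan binding panel of 468 kinases/mutants. Inhibitor was tested at a single concentration of 1 μM. Binding is reported as percent of control, defined relative to a DMSO control.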

[14] = biological target: cAMP-dependent protein kinase catalytic subunit alpha (Homo sapiens) (UniProt P17612); assay: Binding affinity to wild-type human partial length PKAC-alpha (G10 to F351 residues) expressed in bacterial expression system assessed as remaining unbound target protein level at 1000 nM by Kinomescan method relative to control
[15] = biological target: RAF proto-oncogene serine/threonine-protein kinase (Homo sapiens) (UniProt P04049); assay: Binding affinity to wild-type human partial length RAF1 (I330 to T640 residues) expressed in bacterial expression system assessed as remaining unbound target protein level at 1000 nM by Kinomescan method relative to control
[16] = biological target: Proto-oncogene tyrosine-protein kinase receptor Ret (Homo sapiens) (UniProt P07949); assay: Binding affinity to wild-type human partial length RET (E713 to D1014 residues) expressed in bacterial expression system assessed as remaining unbound target protein level at 1000 nM by Kinomescan method relative to control
[17] = biological target: Ribosomal protein S6 kinase alpha-4 (Homo sapiens) (UniProt O75676); assay: Binding affinity to wild-type human partial length N-terminal RPS6KA4 kinase domain 1 expressed in bacterial expression system assessed as remaining unbound target protein level at 1000 nM by Kinomescan method relative to control
[18] = biological target: Ribosomal protein S6 kinase alpha-3 (Homo sapiens) (UniProt P51812); assay: Binding affinity to wild-type human partial length N-terminal RSK2 kinase domain 1 (M1 to D394 residues) expressed in mammalian expression system assessed as remaining unbound target protein level at 1000 nM by Kinomescan method relative to control
[19] = biological target: Dual specificity testis-specific protein kinase 1 (Homo sapiens) (UniProt Q15569); assay: Binding affinity to wild-type human full length TESK1 (R37 to S626 residues) expressed in bacterial expression system assessed as remaining unbound target protein level at 1000 nM by Kinomescan method relative to control; summary of the method: as §2
Dual specificity testis-specific protein kinase 1 (Homo sapiens), sequence (Q15569 whole entry, looked up, the tested form may be a part): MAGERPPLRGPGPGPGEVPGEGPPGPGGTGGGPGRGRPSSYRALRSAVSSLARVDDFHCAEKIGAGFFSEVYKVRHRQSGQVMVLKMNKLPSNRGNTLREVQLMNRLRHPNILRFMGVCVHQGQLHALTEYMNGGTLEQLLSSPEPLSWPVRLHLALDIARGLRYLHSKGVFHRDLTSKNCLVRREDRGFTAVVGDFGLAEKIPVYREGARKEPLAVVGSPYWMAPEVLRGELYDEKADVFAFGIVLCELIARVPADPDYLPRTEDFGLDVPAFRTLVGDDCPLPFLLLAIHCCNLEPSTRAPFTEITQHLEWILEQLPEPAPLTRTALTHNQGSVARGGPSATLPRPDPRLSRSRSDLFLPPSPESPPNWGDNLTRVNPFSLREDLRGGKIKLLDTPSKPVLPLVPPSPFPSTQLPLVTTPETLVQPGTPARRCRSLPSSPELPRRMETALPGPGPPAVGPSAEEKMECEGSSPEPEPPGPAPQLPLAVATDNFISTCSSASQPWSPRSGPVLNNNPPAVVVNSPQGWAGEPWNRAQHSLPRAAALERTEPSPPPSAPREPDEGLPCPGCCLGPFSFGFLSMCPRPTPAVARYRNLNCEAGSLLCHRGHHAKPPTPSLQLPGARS

RAC-beta serine/threonine-protein kinase (Homo sapiens), sequence (P31751 whole entry): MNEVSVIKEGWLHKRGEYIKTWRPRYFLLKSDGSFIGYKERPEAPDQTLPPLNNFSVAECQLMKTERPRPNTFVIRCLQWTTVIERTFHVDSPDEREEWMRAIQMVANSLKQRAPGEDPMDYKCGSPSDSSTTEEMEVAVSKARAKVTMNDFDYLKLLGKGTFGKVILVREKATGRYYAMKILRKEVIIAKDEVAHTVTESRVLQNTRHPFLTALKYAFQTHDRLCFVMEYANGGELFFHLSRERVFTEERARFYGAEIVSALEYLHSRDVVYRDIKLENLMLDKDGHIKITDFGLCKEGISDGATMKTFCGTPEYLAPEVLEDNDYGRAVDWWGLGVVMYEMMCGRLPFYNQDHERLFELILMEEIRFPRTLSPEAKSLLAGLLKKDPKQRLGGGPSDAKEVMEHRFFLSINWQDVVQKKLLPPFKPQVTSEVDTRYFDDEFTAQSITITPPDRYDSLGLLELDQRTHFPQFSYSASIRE
Mitogen-activated protein kinase 3 (Homo sapiens), sequence (P27361 whole entry, the tested form may be a part): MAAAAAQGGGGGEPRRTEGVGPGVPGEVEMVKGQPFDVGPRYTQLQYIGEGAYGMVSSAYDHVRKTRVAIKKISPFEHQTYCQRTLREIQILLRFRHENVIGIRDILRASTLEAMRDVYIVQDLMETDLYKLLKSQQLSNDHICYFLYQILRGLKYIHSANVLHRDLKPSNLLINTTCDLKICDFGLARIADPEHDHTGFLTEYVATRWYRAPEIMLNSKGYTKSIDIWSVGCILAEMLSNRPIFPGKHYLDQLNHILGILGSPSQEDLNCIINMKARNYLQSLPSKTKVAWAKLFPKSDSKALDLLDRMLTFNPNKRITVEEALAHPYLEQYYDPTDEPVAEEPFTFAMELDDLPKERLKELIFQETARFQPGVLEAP
Ribosomal protein S6 kinase alpha-4 (Homo sapiens), sequence (O75676 whole entry, looked up, the tested form may be a part): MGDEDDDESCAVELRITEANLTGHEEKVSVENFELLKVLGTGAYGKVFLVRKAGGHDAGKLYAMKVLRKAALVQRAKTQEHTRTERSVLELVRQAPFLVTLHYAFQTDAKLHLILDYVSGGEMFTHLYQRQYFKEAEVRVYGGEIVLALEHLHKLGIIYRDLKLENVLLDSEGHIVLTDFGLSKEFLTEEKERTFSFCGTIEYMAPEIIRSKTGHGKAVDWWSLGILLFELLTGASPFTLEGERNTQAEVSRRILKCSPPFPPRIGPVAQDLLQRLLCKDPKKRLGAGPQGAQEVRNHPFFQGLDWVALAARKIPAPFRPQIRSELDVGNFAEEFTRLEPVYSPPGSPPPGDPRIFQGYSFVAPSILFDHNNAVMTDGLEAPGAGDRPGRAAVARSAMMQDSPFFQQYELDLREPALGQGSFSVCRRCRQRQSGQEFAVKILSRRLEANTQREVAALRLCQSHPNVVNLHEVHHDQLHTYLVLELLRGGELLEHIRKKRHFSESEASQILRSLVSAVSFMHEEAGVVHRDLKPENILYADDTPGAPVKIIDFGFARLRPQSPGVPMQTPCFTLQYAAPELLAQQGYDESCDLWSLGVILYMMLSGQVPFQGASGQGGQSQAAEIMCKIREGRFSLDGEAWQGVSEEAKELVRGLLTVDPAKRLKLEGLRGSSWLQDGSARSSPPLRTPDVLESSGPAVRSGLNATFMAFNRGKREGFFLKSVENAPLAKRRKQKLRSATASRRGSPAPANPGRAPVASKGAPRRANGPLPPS
Activin receptor type-1 (Homo sapiens), sequence (Q04771 whole entry, the tested form may be a part): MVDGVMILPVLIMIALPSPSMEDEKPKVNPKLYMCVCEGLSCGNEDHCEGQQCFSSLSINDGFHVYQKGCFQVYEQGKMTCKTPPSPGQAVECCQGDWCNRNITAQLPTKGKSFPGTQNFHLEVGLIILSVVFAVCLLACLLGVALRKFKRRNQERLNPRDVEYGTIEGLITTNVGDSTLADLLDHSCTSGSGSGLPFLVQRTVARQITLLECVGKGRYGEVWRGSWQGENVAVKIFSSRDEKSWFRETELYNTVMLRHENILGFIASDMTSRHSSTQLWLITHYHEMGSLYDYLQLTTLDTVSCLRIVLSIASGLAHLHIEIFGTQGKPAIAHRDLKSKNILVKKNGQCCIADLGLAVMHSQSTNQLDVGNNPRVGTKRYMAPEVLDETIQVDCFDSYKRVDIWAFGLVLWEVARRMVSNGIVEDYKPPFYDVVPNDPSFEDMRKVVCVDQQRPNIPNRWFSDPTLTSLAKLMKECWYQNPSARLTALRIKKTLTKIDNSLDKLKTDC
Proto-oncogene tyrosine-protein kinase receptor Ret (Homo sapiens), sequence (P07949 whole entry, the tested form may be a part): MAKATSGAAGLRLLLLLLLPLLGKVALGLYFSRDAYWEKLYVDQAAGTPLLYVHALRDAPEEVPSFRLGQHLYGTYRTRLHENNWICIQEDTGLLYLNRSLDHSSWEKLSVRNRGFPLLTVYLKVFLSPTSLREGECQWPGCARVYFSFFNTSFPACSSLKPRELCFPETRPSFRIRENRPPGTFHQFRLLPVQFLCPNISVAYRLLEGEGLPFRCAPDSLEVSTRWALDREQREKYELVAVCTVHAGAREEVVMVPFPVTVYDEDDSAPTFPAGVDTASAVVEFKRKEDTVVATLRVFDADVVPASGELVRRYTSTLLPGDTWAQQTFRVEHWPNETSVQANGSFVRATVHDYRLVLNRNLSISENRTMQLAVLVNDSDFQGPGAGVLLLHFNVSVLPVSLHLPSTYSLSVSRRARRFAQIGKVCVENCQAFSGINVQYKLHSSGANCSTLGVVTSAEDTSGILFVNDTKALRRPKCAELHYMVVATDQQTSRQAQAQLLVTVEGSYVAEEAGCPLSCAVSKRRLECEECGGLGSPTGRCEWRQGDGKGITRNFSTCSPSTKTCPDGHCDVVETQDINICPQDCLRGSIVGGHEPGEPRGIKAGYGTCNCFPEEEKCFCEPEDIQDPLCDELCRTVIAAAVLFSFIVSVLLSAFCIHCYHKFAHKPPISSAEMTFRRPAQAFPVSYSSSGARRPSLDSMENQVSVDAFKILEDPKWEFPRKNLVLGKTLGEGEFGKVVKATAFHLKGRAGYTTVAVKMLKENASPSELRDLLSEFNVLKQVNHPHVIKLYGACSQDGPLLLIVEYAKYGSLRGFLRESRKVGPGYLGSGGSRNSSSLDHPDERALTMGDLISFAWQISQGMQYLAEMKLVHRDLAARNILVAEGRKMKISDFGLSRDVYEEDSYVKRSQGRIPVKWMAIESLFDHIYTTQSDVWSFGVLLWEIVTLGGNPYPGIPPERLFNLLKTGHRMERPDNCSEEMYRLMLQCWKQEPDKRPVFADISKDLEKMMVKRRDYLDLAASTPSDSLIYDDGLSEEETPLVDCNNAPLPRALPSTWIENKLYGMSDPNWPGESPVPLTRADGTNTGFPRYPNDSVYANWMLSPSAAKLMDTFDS
Cyclin-dependent kinase 9, sequence (P50750 whole entry): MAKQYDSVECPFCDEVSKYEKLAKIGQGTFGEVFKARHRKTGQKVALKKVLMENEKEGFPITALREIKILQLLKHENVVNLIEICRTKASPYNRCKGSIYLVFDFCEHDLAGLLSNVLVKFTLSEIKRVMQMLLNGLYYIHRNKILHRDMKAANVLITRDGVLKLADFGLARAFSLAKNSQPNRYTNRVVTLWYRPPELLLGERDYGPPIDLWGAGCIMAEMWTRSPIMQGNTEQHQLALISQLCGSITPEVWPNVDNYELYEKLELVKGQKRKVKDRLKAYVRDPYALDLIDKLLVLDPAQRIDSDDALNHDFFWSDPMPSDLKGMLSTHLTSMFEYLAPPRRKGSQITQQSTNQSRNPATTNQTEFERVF
Cyclin-dependent kinase 7 (Homo sapiens), sequence (P50613 whole entry): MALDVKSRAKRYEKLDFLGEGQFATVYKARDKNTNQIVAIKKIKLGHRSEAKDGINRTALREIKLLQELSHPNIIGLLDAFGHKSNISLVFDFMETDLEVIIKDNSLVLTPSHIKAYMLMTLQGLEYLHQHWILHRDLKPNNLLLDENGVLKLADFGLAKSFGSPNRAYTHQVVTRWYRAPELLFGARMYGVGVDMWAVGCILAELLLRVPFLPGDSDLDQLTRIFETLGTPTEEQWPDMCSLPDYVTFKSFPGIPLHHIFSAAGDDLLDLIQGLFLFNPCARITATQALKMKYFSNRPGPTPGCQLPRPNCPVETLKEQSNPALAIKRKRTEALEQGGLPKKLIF
Mitogen-activated protein kinase 9 (Homo sapiens), sequence (P45984 whole entry, looked up, the tested form may be a part): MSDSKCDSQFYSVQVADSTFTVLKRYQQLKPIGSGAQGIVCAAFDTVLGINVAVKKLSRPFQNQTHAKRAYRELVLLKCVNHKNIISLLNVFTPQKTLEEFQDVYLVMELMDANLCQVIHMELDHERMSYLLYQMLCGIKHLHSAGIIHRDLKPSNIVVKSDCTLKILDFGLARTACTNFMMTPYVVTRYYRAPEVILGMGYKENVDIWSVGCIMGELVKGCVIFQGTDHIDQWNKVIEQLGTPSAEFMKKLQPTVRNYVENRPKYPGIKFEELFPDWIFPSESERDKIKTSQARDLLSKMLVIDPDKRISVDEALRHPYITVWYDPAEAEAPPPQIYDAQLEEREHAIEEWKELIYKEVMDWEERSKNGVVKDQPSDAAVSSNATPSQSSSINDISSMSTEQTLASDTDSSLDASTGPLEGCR

COCCN[C@H]1CC[C@H](Nc2cc(-c3csc(NCC4(C#N)CCOCC4)n3)c(Cl)cn2)CC1
inhibition [1]: inactive | inhibition [2]: inactive | half-life [3]: 1.72 h | TGI (MV4-11): Active | Activity [4]: 91% | Activity [5]: 98% | Activity [6]: 88% | Activity [7]: 100% | Activity [8]: 90% | Activity [9]: 90% | Activity [10]: 98% | Activity [11]: 8.2% | Activity [12]: 100% | Activity [13]: 68% | Activity [14]: 87% | Activity [15]: 100% | Activity [16]: 100% | Activity [17]: 92% | Activity [18]: 100% | Activity [19]: 92%
